Here are results for 21 compounds from ChEMBL document CHEMBL3232883, “Triaryl-substituted Schiff bases are high-affinity subtype-selective ligands for the estrogen receptor” (J Med Chem, 2014).

The source made the active and inactive calls. The calls are words filed in the database; no cut-off is given here.

The target of assay [1] is T1, Estrogen receptor (Homo sapiens) (UniProt P03372).
T1 sequence (whole entry): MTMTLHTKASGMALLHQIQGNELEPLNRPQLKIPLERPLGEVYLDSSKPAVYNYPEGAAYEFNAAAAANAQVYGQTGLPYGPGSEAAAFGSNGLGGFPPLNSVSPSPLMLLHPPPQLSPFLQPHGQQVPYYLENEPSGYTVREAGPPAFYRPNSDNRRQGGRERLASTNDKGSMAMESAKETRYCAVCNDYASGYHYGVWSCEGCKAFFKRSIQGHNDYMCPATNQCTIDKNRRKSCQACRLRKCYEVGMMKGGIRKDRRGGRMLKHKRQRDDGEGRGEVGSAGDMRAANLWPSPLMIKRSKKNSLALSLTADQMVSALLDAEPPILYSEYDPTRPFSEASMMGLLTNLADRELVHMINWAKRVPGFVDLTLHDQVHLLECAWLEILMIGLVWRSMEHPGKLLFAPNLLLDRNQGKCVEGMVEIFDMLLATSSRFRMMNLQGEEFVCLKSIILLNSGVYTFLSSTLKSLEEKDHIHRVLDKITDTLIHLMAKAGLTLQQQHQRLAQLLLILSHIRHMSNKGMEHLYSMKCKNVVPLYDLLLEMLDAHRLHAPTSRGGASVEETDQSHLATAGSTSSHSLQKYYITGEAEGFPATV
Kind of assay: Displacement of [3H]-estradiol from human full-length ERalpha after 18 to 24 hrs by competitive radiometric binding assay relative to estradiol.

Assay [2] concerns the target T2, Estrogen receptor beta (Homo sapiens, UniProt Q92731). Kind of assay: Displacement of [3H]-estradiol from human full-length ERbeta after 18 to 24 hrs by competitive radiometric binding assay relative to estradiol.
The species entered for assay [3] is Homo sapiens. Kind of assay: Selectivity ratio of RBA for human full length ERbeta to RBA for human full-length ERalpha.
The target in assay [4] is T3, Estrogen receptor (Homo sapiens, UniProt P03372).
T3 sequence (P03372 whole entry): T1 sequence (whole entry)
Kind of assay: Agonist activity at ERalpha (unknown origin) expressed in human HepG2 cells assessed as transcriptional activation after 24 hrs by ERE-luciferase reporter gene assay. It is filed as cell-based. In a few lines: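 HepG2 cells were grown in DMEM with 10% FBS and transfected with a 3×ERE-luciferase reporter plus an ERα or ERβ expression vector. The next day cells were moved to phenol red-free medium with 10% charcoal-dextran-stripped FBS, plated at 20 000 cells/well and left overnight. Ligand was then added as a 12-point dose curve from 10 μM to 100 pM. Luciferase was read after 24 h, normalized to DMSO as 0% and the top of the E2 curve as 100%.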

Assay [5] addresses T1, Estrogen receptor (Homo sapiens). Kind of assay: Agonist activity at ERalpha (unknown origin) expressed in human HepG2 cells assessed as transcriptional activation after 24 hrs by ERE-luciferase reporter gene assay relative to 17beta-estradiol. The class given is cell-based. In a few lines:
(§1)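 HepG2 cells were cotransfected with a 3×ERE-luciferase reporter (10 μg) plus an ERα or ERβ expression vector (1.6 μg) per 10 cm dish. The next day they were replated at 20 000 cells/well in phenol red-free medium with 10% charcoal-dextran-stripped FBS and held overnight. Cells were then dosed over a 12-point range of 10 μM to 100 pM. Luciferase was read after 24 h, with DMSO set as 0% and the top of the E2 curve as 100%.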

Assay [6] concerns the target T2, Estrogen receptor beta. Briefly: Agonist activity at ERbeta (unknown origin) expressed in human HepG2 cells assessed as transcriptional activation after 24 hrs by ERE-luciferase reporter gene assay relative to 17beta-estradiol. The class given is cell-based. In outline: as §1
Assay [7] deals with T1, Estrogen receptor (Homo sapiens). Briefly: Antagonist activity at ERalpha (unknown origin) expressed in human HepG2 cells assessed as inhibition of transcriptional activation after 24 hrs by ERE-luciferase reporter gene assay relative to 17beta-estradiol. It is filed as cell-based. In outline: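 Antagonist mode used HepG2 cells cotransfected with a 3×ERE-luciferase reporter plus an ERα expression vector and steroid-deprived in phenol red-free medium with 10% charcoal-dextran-stripped FBS. Cells received 10 nM estradiol together with increasing compound concentrations across a 10 μM to 100 pM dose curve. Luciferase was measured after 24 h and normalized to DMSO (0%) and the top of the E2 curve (100%).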

Assay [8] has as its target T2, Estrogen receptor beta. Briefly: Antagonist activity at ERbeta (unknown origin) expressed in human HepG2 cells assessed as inhibition of 17beta-estradiol-induced transcriptional activation after 24 hrs by ERE-luciferase reporter gene assay. The class given is cell-based. In a few lines:
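ERβ-transfected, steroid-deprived HepG2 cells carrying a 3×ERE-luciferase reporter were co-treated with 10 nM estradiol and test ligand over a range of 10 μM to 100 pM. Luciferase was read after 24 h, with each plate normalized to DMSO (0%) and the maximal E2 response (100%). IC50 and % efficacy were derived from the dose curves.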

The subject of assay [9] is HepG2. Kind of assay: Agonist activity at ERalpha (unknown origin) harboring N-terminal AF1 domain deleted mutant expressed in human HepG2 cells assessed as transcriptional activation after 24 hrs by ERE-luciferase reporter gene assay. It is filed as cell-based.

T2 sequence (Q92731 whole entry): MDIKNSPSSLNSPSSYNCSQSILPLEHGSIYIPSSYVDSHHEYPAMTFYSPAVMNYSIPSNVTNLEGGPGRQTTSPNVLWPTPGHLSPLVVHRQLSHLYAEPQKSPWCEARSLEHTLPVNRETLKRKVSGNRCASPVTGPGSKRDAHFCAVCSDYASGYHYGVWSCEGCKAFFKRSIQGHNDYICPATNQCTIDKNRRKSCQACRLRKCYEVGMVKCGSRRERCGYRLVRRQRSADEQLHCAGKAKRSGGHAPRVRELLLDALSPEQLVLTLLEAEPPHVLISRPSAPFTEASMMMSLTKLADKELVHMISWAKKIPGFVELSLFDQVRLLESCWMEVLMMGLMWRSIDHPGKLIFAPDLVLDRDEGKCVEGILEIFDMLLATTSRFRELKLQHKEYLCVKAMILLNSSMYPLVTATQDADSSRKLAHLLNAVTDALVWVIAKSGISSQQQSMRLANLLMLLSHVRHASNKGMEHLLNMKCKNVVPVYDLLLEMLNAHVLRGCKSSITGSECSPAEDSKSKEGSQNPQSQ

As to `Oc1ccc(/C(=N\c2ccc(F)cc2)c2ccc(O)cc2O)cc1`, the RBA came out at 21.1% in assay [1] and 27.7% in assay [2]. In [3], the Selectivity ratio amounted to 1.3. The EC50 in assay [4] was determined as 10 nM. The Efficacy amounted to 108% in assay [5], 23% in assay [6] and 124% in assay [7]. Moreover, in assay [8], the IC50 was 139 nM. Also, in assay [9], the result was inactive.
Regarding `COc1ccc(/N=C(\c2ccccc2)c2ccc(O)cc2O)cc1`, the RBA in assay [1] amounted to 11.3%; in [2], 5.55%. The Selectivity ratio in [3] came out at 0.49.
As for `Oc1ccc(/C(=N\c2ccccc2Cl)c2ccc(O)cc2O)cc1`, the RBA in assay [1] stood at 96.7%; in [2], 77.9%. Moreover, the Selectivity ratio in assay [3] worked out at 0.8. Also, in assay [4], the EC50 came to 0.1 nM. The Efficacy in [5] was found to be 113%; in assay [6], 54%; in assay [7], 136%. Moreover, the IC50 in assay [8] came to 6 nM. Besides, the result in [9] was inactive.
As for `Oc1ccc(C(=Nc2ccccc2)c2ccc(O)cc2)cc1`, the figures for the RBA in assay [1] and in assay [2] were 14.1% and 31.5%, respectively. Besides, the Selectivity ratio in assay [3] stood at 2.2. Moreover, in [4], the EC50 was found to be 3 nM. Further, the Efficacy in assay [5] came to 110%; in [6], 34%; in assay [7], 126%. Moreover, the IC50 in [8] came out at 13 nM.
In the case of `Oc1ccc(C(=Nc2ccc(Br)cc2)c2ccc(O)cc2)cc1`, the RBA in [1] is 41.5%; in assay [2], 94.1%. For the same compound, in [3], the Selectivity ratio is 2.3. For the same compound, in [4], the EC50 was 1 nM. The Efficacy in [5] is 105%; in assay [6] it was 11%; in [7] it was 128%. In assay [8], the IC50 is 6 nM. Also, in [9], the result was inactive.
Take `Oc1ccc(C(=Nc2ccccc2Cl)c2ccc(O)cc2)cc1`: the RBA in [1] is 62.8%; in [2] it was 97%. Also, in assay [3], the Selectivity ratio turned out to be 1.5. Further, the EC50 in [4] turned out to be 1 nM. Moreover, the Efficacy in assay [5] amounted to 104%; in assay [6] it was 37%; in assay [7], 83%. Moreover, the IC50 in [8] turned out to be 19 nM. Moreover, the result in [9] was inactive.
On to `C/C(=N\c1ccc(O)cc1)c1ccc(O)cc1`, for which the RBA in assay [1] and in assay [2] was less than 3% each time.
`Cc1cccc(/N=C(\c2ccc(O)cc2)c2ccc(O)cc2O)c1`: the RBA worked out at 15.3% in [1] and 38.1% in assay [2]. Further, the Selectivity ratio in [3] amounted to 2.5. In [4], the EC50 is 14 nM. The Efficacy in assay [5] came to 95%; in assay [6] it was 9%; in assay [7] it was 101%. Besides, the IC50 in assay [8] came out at 51 nM. In assay [9], the outcome was inactive.
Turning to `Oc1ccc(C(=Nc2ccc(F)cc2)c2ccc(O)cc2)cc1`, the RBA in assay [1] came to 19.7%; in [2], 45.6%. Further, the Selectivity ratio in assay [3] amounted to 2.3. Besides, the EC50 in [4] turned out to be 2 nM. Moreover, the Efficacy in assay [5] is 114%; in assay [6], 10%; in assay [7], 113%. Also, the IC50 in assay [8] turned out to be 7 nM. For the same compound, the result in assay [9] was inactive.
Take `Cc1cccc(C)c1N=C(c1ccc(O)cc1)c1ccc(O)cc1`: the RBA came to 1.56% in assay [1] and 2.91% in assay [2]. Moreover, in assay [3], the Selectivity ratio turned out to be 1.9.
Take `Oc1ccc(C(=Nc2cccc(C(F)(F)F)c2)c2ccc(O)cc2)cc1`: the RBA in assay [1] was 33.4%; in [2] it was 139%. Further, the Selectivity ratio in assay [3] amounted to 4.2. Further, the EC50 in assay [4] is 23 nM. In addition, the Efficacy in [5] was determined as 89%; in [6] it was 3%; in assay [7] it was 104%. For the same compound, the IC50 in assay [8] was determined as 24 nM. Besides, the result in assay [9] was inactive.
Consider `COc1ccc(/C(=N\c2ccc(O)cc2)c2ccc(O)cc2O)cc1`, for which the RBA in assay [1] was found to be 11.9%; in [2], 39.2%. The Selectivity ratio in assay [3] turned out to be 3.2.
As for `Cc1cccc(N=C(c2ccc(O)cc2)c2ccc(O)cc2)c1`, the RBA in assay [1] stood at 13.2%; in assay [2] it was 69.2%. Further, the Selectivity ratio in assay [3] was 5.2. The EC50 in [4] is 5 nM. The Efficacy in assay [5] is 109%; in assay [6], 13%; in assay [7], 93%. Moreover, the IC50 in assay [8] turned out to be 41 nM. In assay [9], the outcome was inactive.
For `Cc1ccc(N=C(c2ccc(O)cc2)c2ccc(O)cc2)cc1`, the RBA in [1] was 10%; in assay [2], 20.1%. Further, in assay [3], the Selectivity ratio stood at 2. The Efficacy in assay [6] was 7%. Further, in assay [8], the IC50 was 45 nM. Also, the result in [9] was inactive.
In the case of `COc1ccc(N=C(c2ccc(O)cc2)c2ccc(O)cc2)cc1`, the RBA in [1] was found to be 4.41%; in [2], 3.98%. For the same compound, the Selectivity ratio in assay [3] came out at 0.9.
In the case of `Oc1ccc(/C(=N\c2cccc(C(F)(F)F)c2)c2ccc(O)cc2O)cc1`, the results for the RBA in assay [1] and in assay [2] were 28.2% and 72.1%, respectively. Besides, the Selectivity ratio in [3] turned out to be 2.6. In addition, the EC50 in assay [4] turned out to be 57 nM. Further, the figures for the Efficacy in assay [5], in assay [6] and in [7] were 100%, 11% and 95%, respectively. The IC50 in [8] came to 28 nM. Further, the outcome in [9] was inactive.
For `Cc1ccccc1N=C(c1ccc(O)cc1)c1ccc(O)cc1`, the RBA in assay [1] turned out to be 40.6%; in [2], 116%. In addition, the Selectivity ratio in [3] was determined as 2.8. The EC50 in assay [4] was determined as 7 nM. Also, the Efficacy in assay [5] amounted to 103%; in [6] it was 8%; in [7] it was 149%. Further, in assay [8], the half-inhibitory concentration (IC50) was determined as 6 nM. In assay [9], the outcome was inactive.
For the compound `Oc1ccc(/N=C/c2ccccc2O)cc1`, the RBA in assay [1] and in assay [2] was less than 3% throughout.
For `Oc1ccc(/C(=N\c2cccc(Cl)c2)c2ccc(O)cc2O)cc1`, the figures for the RBA in [1] and in assay [2] were 37.6% and 61.6%, respectively. Besides, the Selectivity ratio in assay [3] worked out at 1.6. In addition, in assay [4], the EC50 was 15 nM. The Efficacy in assay [5] stood at 117%; in assay [6], 15%; in [7], 118%. For the same compound, the IC50 in [8] turned out to be 67 nM. Also, the outcome in [9] was inactive.
As to `Oc1ccc(/N=C(\c2ccc(O)cc2)c2ccc(O)cc2O)cc1`, the RBA turned out to be 2.25% in assay [1] and 1.23% in [2]. In addition, the Selectivity ratio in [3] was 0.5. In addition, the EC50 in [4] turned out to be 7 nM. Further, the Efficacy in assay [5] came out at 97%; in assay [6] it was 51%; in [7], 108%. Besides, in assay [8], the IC50 was found to be 417 nM. In addition, the outcome in assay [9] was inactive.
On to `Oc1ccc(C(=Nc2cccc(Cl)c2)c2ccc(O)cc2)cc1`, for which the RBA in assay [1] was 41.8%; in assay [2], 114%. For the same compound, the Selectivity ratio in assay [3] came to 2.5. Further, in assay [4], the EC50 was determined as 10 nM. In addition, the Efficacy in assay [5] stood at 102%; in assay [6], 10%; in [7] it was 109%. Also, the IC50 in [8] came to 16 nM. Further, the result in assay [9] was inactive.
